Screening data from PubChem.
TRPC4 PAM = allosterically enhances the mouse TRPC4 cation channel; 310,000 compounds, 0.42% hits; HEK293 TRPC4beta/mu-opioid, DAMGO EC20, Fluo-4 Ca2+ flux; active compounds read high; AID 2227; Q9QUQ5; B-score at 10 µM;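 active means B-score of calcium response area above 5 SD of library B-scores, with initial fluorescence ratio within 5 SD of library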;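 further: B-score of integrated fluorescence ratio over time as area under calcium response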
TRPC6 activator = mouse TRPC6 channel activation; Q61143; HEK293-TRPC6 membrane potential dye fluorescence; active compounds read high; B-score at 10 µM; 310,000 compounds, 0.13% hits; AID 2550;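 active means B-score of the integrated fluorescence ratio above library mean plus 3 SD, and starting fluorescence ratio within library mean plus 5 SD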;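 further: higher score means more depolarization so channel activation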
DNA FID counter = counter-screen for HCV NS3 helicase inhibitors: DNA intercalator displacement. inhibition, % at 7.9 µM. DNA fluorescent intercalator displacement, fluorescence. 290,000 compounds, 0.17% hits; in the data active means inhibition above about 37%;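 further: 0% = vehicle and 100% = reference compound; higher means more ethidium bromide displaced from hairpin DNA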
TRPC6 inhibitor = mouse TRPC6 channel inhibition | HEK293-TRPC6, membrane potential dye, ACh-evoked depolarization; active compounds read low | B-score at 10 µM | 310,000 compounds, 1.1% hits;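 active means B-score under library mean minus 3 SD, initial fluorescence not abnormally high, positive integrated signal ratio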;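 further: B-score derived from integrated fluorescence ratio over the kinetic read; more negative B-score means stronger inhibition of depolarization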
TRPC4 act = opens the mouse TRPC4 cation channel | Q9QUQ5 | HEK293 TRPC4beta/mu-opioid, Fluo4 calcium fluorescence; active compounds read high | B-score at 10 µM | 310,000 compounds, 0.49% hits | AID 2237;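 active means B-score above 5 SD of library B-scores, and initial fluorescence ratio not above library mean plus 5 SD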;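 further: positive B-score marks a calcium rise read as TRPC4 activation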
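Material: TRPC4beta and mu-opioid receptor HEK293 stable cells | Incubation: 45 min room-temperature Fluo4 loading, 110 s read | Detection: Kinetic Fluo4 calcium fluorescence | Measure: Integrated baseline-normalised fluorescence ratio, converted to per-well B score | Benchmarks: Low control buffer alone, high control maximal DAMGO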
TRPC4 block = inhibitors of mouse TRPC4 channel. Q9QUQ5. HEK293 TRPC4beta/mu-opioid, DAMGO-evoked Fluo4 calcium flux; active compounds read low. B-score at 10 µM. 300,000 compounds, 0.39% hits;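 active means B-score over 3 SD under the library average, no early fluorescence shift, positive overall ratio signal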
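Material: HEK293 cells with stable TRPC4beta plus mu-opioid receptor expression; probe or stimulus: DAMGO in two steps, submaximal then maximal; technique: Fluo4 calcium fluorescence by kinetic imaging, 5 s 1 Hz baseline; measure: integrated fluorescence ratio relative to baseline, converted to per-well B score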
TRPC4 spec 2 = second check of whether TRPC6 inhibitors also affect mouse TRPC4; shares compounds with TRPC6 inhibitor; HEK293 TRPC4/MOR, membrane potential dye fluorescence; channel activated by saturating DAMGO dose; inhibition, % at 10 µM; 920 compounds, 42% hits;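 active means compounds whose fluorescence signal differed from control wells by over 3 SD, either direction, in both duplicate plates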
TRPC4 spec = tests whether TRPC6 inhibitors also affect mouse TRPC4; activity change, negative = inhibition, % at 10 µM; 920 compounds, 61% hits; shares compounds with TRPC6 inhibitor; HEK293 TRPC4/mu-opioid, membrane potential fluorescence;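 active means rise or fall in signal beyond 3 SD of buffer-only wells in both replicate plates, either sign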;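 further: integrated kinetic ratio of fluorescence range over baseline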
HEK293 MPD ctr 2-1 = second counter-screen for TRPC6 inhibitors: parental HEK293 cells | shares compounds with TRPC6 inhibitor | parental HEK293 membrane potential dye fluorescence; maximal acetylcholine challenge after compound addition | signal change vs control, % at 10 µM | 920 compounds, 31% hits;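 active means membrane potential signal moving either way by over 3 SD of the maximum-effect control, in both duplicate plates, meaning non-specific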
HEK293 MPD ctr-1 = parental HEK293 nonspecific activity of TRPC6 inhibitors; shares compounds with TRPC6 inhibitor; parental HEK293 membrane potential dye fluorescence; AID 2780; membrane potential signal change, % at 10 µM; 920 compounds, 60% hits;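 active means membrane potential signal shifting up or down by more than 3 SD of buffer-only wells, on both duplicate plates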
HEK293 MPD ctr-2 = checks TRPC6 modulator effects in parental HEK293 cells | 2,400 compounds, 51% hits | shares compounds with TRPC6 inhibitor | membrane potential signal change, % at 10 µM | membrane potential dye fluorescence;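 active means membrane potential signal moves up or down beyond 5 SD from buffer-only wells, on both duplicate plates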
HEK293 MPD ctr 2-2 = second counter-screen for TRPC6 modulators: effect in parental HEK293 cells | inhibition, % at 10 µM | shares compounds with TRPC6 inhibitor | 2,400 compounds, 14% hits | membrane potential dye fluorescence; after compound, maximal acetylcholine stimulation;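 active means membrane potential signal drops by more than 5 SD from the mean control signal, in both duplicate plates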;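 further: plate controls were acetylcholine ECmax control wells for no effect and buffer only wells for full effect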
TRPC4 ctr mod = selectivity of TRPC6 modulators against mouse TRPC4; shares compounds with TRPC6 inhibitor; HEK293 TRPC4/mu-opioid, membrane potential fluorescence; percent change from control (negative = decrease, positive = increase), % at 10 µM; 2,400 compounds, 69% hits;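 active means membrane potential signal moved up or down beyond 5 SD of buffer control wells, in both duplicate plates, actives on both sides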;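 further: plate controls were assay buffer wells for no effect and DAMGO maximal-effect wells for full effect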
TRPC4 ctr inh 2 = second selectivity test of TRPC6 modulators against mouse TRPC4. shares compounds with TRPC6 inhibitor. HEK293 TRPC4/mu-opioid, membrane potential dye fluorescence; stimulated with maximal-effect DAMGO. inhibition, % at 10 µM. 2,400 compounds, 55% hits. AID 488928;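 active means drop in membrane potential signal beyond 5 SD of the control wells in both duplicate plates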;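 further: TRPC4 counter screen for TRPC6 hits run under conditions tuned for TRPC6 not TRPC4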
TRPC6 block conf = confirmation of mouse TRPC6 inhibitors; shares compounds with TRPC6 inhibitor; inhibition, % at 10 µM; HEK293-TRPC6, membrane potential dye, ACh-evoked depolarization; 3,300 compounds, 43% hits;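 active means fluorescence ratio falls more than 5 SD below the full-stimulation control mean, in both duplicate runs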;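 further: integrated fluorescence ratio of peak minus minimum over baseline after agonist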
TRPC6 act conf = mouse TRPC6 activator confirmation; shares compounds with TRPC6 inhibitor; 2,800 compounds, 11% hits; activation, % at 10 µM; HEK293-TRPC6 membrane potential dye fluorescence, FDSS;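 active means ratio signal rise beyond 5 SD above unstimulated control wells' mean, seen in both duplicate runs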;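 further: plate controls were buffer EC0 wells for no effect and acetylcholine ECmax response for full effect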
An asterisk follows results filed as active; i = inactive; / = no result given. The list is not random: actives were taken first. Their share in the collection is about 2.3%.

SMILES	TRPC4 PAM	TRPC6 activator	DNA FID counter	TRPC6 inhibitor	TRPC4 act	TRPC4 block	HEK293 MPD ctr-2	HEK293 MPD ctr 2-2	TRPC4 ctr mod	TRPC4 ctr inh 2	TRPC6 block conf	TRPC6 act conf	others
COc1ccc(C(=O)CC(=O)Nc2ccc([N+](=O)[O-])cc2)cc1	i	i	11	i	i	i	/	/	/	/	/	/
CC(=O)N1CCN(c2nc(-c3cccs3)nc3ccccc23)CC1	i	i	-8	i	i	i	/	/	/	/	/	/
CC(=O)c1sc2nsc(SCCN3CCCC3)c2c1N	i	i	-3	-5.2*	i	i	232%*	i	i	36%*	i	/
c1ccc2c(c1)CCN(C1=Nc3cccc4cccc1c34)C2	/	/	1	/	/	/	/	/	/	/	/	/
CCCCOc1ccc(S(=O)(=O)NNC(=O)c2cc3ccccc3o2)cc1	i	i	-13	-5.2*	i	i	i	i	i	i	i	i
CC(C)c1ccc(NC(=O)Cn2nnc(C(=O)NCc3ccco3)c2N)cc1	i	i	-17	i	i	i	/	/	/	/	/	/
CCc1ccc(NC(=O)C(C)OC(=O)CC(NC(C)=O)c2ccccc2)cc1 (configuration not stated)	i	i	-28	i	i	i	/	/	/	/	/	/
CN(NS(=O)(=O)c1ccc(Br)cc1)c1nc(C(F)(F)F)nc2ccccc12	i	i	-12	-5.9*	i	i	i	i	18%*	37%*	46%*	/
Cc1cccc(Nc2nc(NCc3ccco3)nc(N)c2[N+](=O)[O-])c1	i	i	-3	i	i	i	/	/	/	/	/	/
C[N+]1(CN2C(=O)C3C4C=CC(C4)C3C2=O)CCCCC1 (configuration not stated)	i	i	-2	-5.6*	i	i	i	i	i	i	48%*	i
COc1ccccc1-n1cc(CN2CCN(CC(C)C)C(CCO)C2)cn1 (configuration not stated)	i	i	-1	i	i	i	/	/	/	/	/	/
CCCCC(=O)c1c(O)c2ccccc2oc1=O	i	i	-4	i	i	i	/	/	/	/	/	/
COc1cccc(/C(C)=N/N=C(\C)c2cccc(OC)c2)c1	i	i	-26	i	i	i	/	/	/	/	/	/
Cc1cc(Cl)c(OCCCNCc2ccccc2)c(Br)c1	i	12*	31	i	i	i	302%*	i	68%*	i	i	139%*
CCOc1cc2nc(-c3ccc(OC)c(OC)c3)nc(N3CCOCC3)c2cc1OC	i	i	-13	i	i	i	/	/	/	/	/	/
COc1ccc2nc(C)cc(Nc3ccc(C)cc3)c2c1	i	i	4	-6.6*	i	-7*	/	/	/	/	68%*	i	TRPC4 spec 2=42%*;TRPC4 spec=-26%*;HEK293 MPD ctr 2-1=i;HEK293 MPD ctr-1=-272%*
Cc1cccn2c(=O)c3cc(C#N)c(=N)n(CCN4CCOCC4)c3nc12	i	i	1	-5.6*	i	i	-150%*	i	-24%*	i	48%*	i
c1ccc(CN2CCN(Cc3nnc(-c4ccccc4)o3)CC2)cc1	i	i	0	-5.6*	i	i	i	66%*	11%*	i	64%*	/
CCc1cc(C(=O)Nc2cc(Cl)ccc2N2CCN(C)CC2)sc1C	i	i	/	i	i	i	/	/	/	/	/	/
COc1ccc(-c2csc3nc(C)nc(N4CCC(C)CC4)c23)cc1OC	23*	i	-31	-6.6*	i	i	/	/	/	/	59%*	/	TRPC4 spec 2=i;TRPC4 spec=3.6%*;HEK293 MPD ctr 2-1=i;HEK293 MPD ctr-1=2.4%*
Cc1ccc(C(=O)NC(=S)NCc2ccccc2)cc1Br	i	i	/	i	i	i	/	/	/	/	/	/
O=C(c1cccs1)N1CCCC(c2nc3c(nnn3Cc3ccc(F)cc3)c(=O)[nH]2)C1 (configuration not stated)	i	i	-37	-7.5*	i	i	/	/	/	/	i	i	TRPC4 spec 2=i;TRPC4 spec=i;HEK293 MPD ctr 2-1=i;HEK293 MPD ctr-1=i
CCc1cc(=O)oc2cc(C)cc(OCC(=O)NC3CCN(Cc4ccccc4)CC3)c12	i	i	16	-5.5*	i	i	-100%*	i	-26%*	68%*	40%*	i
Cc1ccc2oc(C(=O)N3CCN(Cc4nccn4C)CC3)c(C)c2c1	i	i	-4	i	i	i	/	/	/	/	/	/
Cc1cccn2c(=O)c(/C=C(\C#N)C(=O)NC3CCS(=O)(=O)C3)c(N3CC(C)OC(C)C3)nc12 (configuration not stated)	i	i	-18	-5*	i	i	i	i	-14%*	i	i	i
O=C(c1ccco1)N1CCN(c2ccnc3cc(Cl)ccc23)CC1	i	i	-13	-5.1*	i	i	-160%*	i	-26%*	37%*	i	i
COC(=O)c1ccccc1NC(=O)CCn1c(=O)oc2ccccc21	i	i	-26	i	i	i	/	/	/	/	/	/
